Experimental data from different studies.
Each line is one published result; the experiments were not run side by side.
Read-out: cell growth or viability

| SMILES | cell line | test | conditions | endpoint | result |
| --- | --- | --- | --- | --- | --- |
| NCCC(=O)Nc1ccccc1/N=c1\cc(-c2ccc3nc(N)oc3c2)oc2ccc(F)cc12 | MDA-MB-468 | CCK-8 | 1 µM | inhibition | 59.8% |
| C[C@H](Nc1ccc2c(c1)OCCn1cc(N3C(=O)OC[C@H]3C(F)F)nc1-2)C(N)=O | MDA-MB-361 | ATP luminescence | 5 days | EC50 | 7.5 nM |
| COCCNC(=O)c1ccc(-c2nc3ccc4[nH]ncc4c3c3c2CCCC3)cc1 | MV4-11 | resazurin | 72 h | GI50 | 400 nM |
| CS(=O)(=O)NCCC(=O)Nc1ccccc1/N=c1\cc(-c2ccc3nc(N)oc3c2)oc2ccccc12 | MDA-MB-468 | CCK-8 | 1 µM | inhibition | 3.19% |
| Cc1ccc(-c2nn(Cc3ccccc3)c3ccccc23)o1 | RBE | ATP luminescence | 46 µM, 72 h | inhibition | 59% |
| CN(C)CCN(C)C(=O)c1ccc(-c2nc3ccc4[nH]ncc4c3c3c2CCCCC3)nc1 | MV4-11 | resazurin | 72 h | GI50 | 1200 nM |
| O=C(CCCCCCC(=O)Nc1ccccc1)NO | HBL1 | ATP luminescence | 0.1 µM, 5 days | viability | 132% |
| CC(C)(C)[C@H](N)C(=O)Nc1ccccc1/N=c1\cc(-c2ccc3c(c2)OCCO3)oc2cc(F)ccc12 | MDA-MB-468 | CCK-8 | 1 µM | inhibition | -0.62% |
| O=C(NCCN1CCCCC1)c1ccc(-c2nc3ccc4[nH]ncc4c3c3c2CCCC3)cc1 | MV4-11 | resazurin | 72 h | GI50 | 1700 nM |
| O=C(Nc1ccccc1/N=c1\cc(-c2ccc3c(c2)OCO3)oc2ccccc12)N1CCNCC1 | MDA-MB-468 | CCK-8 | 1 µM | inhibition | -5.89% |
| CCN(Cc1ccc(F)cc1)c1ccc(CO)c(Cl)c1 | RBE | ATP luminescence | 46 µM, 72 h | inhibition | 53% |
| CN(C)CCN(C)C(=O)c1ccc(-c2nc3ccc4[nH]ncc4c3c3c2CCCCC3)cc1 | MV4-11 | resazurin | 72 h | GI50 | 383 nM |
| CCN(Cc1ccc(F)cc1F)c1ccc(CO)c(Cl)c1 | RBE | ATP luminescence | 46 µM, 72 h | inhibition | 82% |
| Cc1n[nH]c2ccc3nc(-c4ccc(C(=O)NCCN(C)C)cc4)c4c(c3c12)CCC(F)(F)C4 | MV4-11 | resazurin | 72 h | GI50 | 132 nM |
| OCc1ccc(-c2nn(Cc3ccc(F)cc3)c3ccccc23)o1 | RBE | ATP luminescence | 46 µM, 72 h | inhibition | 66% |
| Cc1n[nH]c2ccc3nc(-c4ccc(C(=O)NCCN5CCCC5)cc4)c4c(c3c12)CCCC4 | MV4-11 | resazurin | 72 h | GI50 | 428 nM |
| O=C(OCc1ccccc1)n1nc(-c2ccc(CO)o2)c2ccccc21 | RBE | ATP luminescence | 46 µM, 72 h | inhibition | 55% |
| NCCC(=O)Nc1cccc(/N=c2\cc(-c3ccc4c(c3)OCO4)oc3ccccc23)c1 | MDA-MB-468 | CCK-8 | 1 µM | inhibition | 3.6% |
| OCc1coc(-c2nn(Cc3ccccc3)c3ccccc23)n1 | RBE | ATP luminescence | 46 µM, 72 h | inhibition | 32% |
| CC(C)(C)[C@H](N)C(=O)Nc1ccccc1/N=c1\cc(-c2ccc3c(c2)OCO3)oc2ccccc12 | MDA-MB-468 | CCK-8 | 1 µM | inhibition | -1.02% |
